Experimental data taken from article PMC8753134 (Research and Practice in Thrombosis and Haemostasis, 2022).
Where a name gives a salt, the structure may show the parent alone. Read-outs that look alike come from different tables or passages of the source. Values belong to the compound of their own block, whether it stands above or below them. No end group written: not given here.

How the values were obtained:
[1] = tested on: FXIIa and PKa (contact activation-mediated BK formation); test: Screening of serine protease inhibitors against artificial ex vivo BK formation; assay type: biochemical, human; details: citrate plasma; for BK levels after 4.5 hours: 4.5 hours after sampling, n = 3
How it was run: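 Fresh blood in citrate, with serine protease inhibitors present singly (e.g., 2 mM AEBSF), then combinations of the most promising; uninhibited plasma as reference. BK was quantified by in-house LC-MS/MS immediately (reference value) and up to 4.5 h after sampling, given as relative abundance. Samples were analysed directly without long-term storage.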

[2] = cited from earlier work
[3] = assay type: in vitro ADME, human; details: spiked 1 ng/mL, 3 hours after sampling, absence of inhibitor, n = 3

Compound: N=C(N)c1ccc2cc(OC(=O)c3ccc(N=C(N)N)cc3)ccc2c1 [nafamostat, nafamostat mesylate]
BK levels after 4.5 hours [1]: BK levels were increased

Compound: CC(=O)N[C@@H](CC(C)C)C(=O)N[C@@H](CC(C)C)C(=O)N[C@H](C=O)CCCNC(=N)N [leupeptin, leupeptin hemisulfate]
BK levels after 4.5 hours [1]: BK levels were increased

Compound: RPPGF [BK‐(1‐5), Bradykinin 1–5]
half-life ([2]; inactive metabolite): ≈ 90 minutes

change of spiked plasma kinin level [3]: −100%
Compound: NCCCC[C@H](N)C(=O)N[C@@H](CCCN=C(N)N)C(=O)N1CCC[C@H]1C(=O)N1CCC[C@H]1C(=O)NCC(=O)N[C@@H](Cc1ccccc1)C(=O)N[C@@H](CO)C(=O)N1CCC[C@H]1C(=O)N[C@@H](Cc1ccccc1)C(=O)N[C@@H](CCCN=C(N)N)C(=O)O [KBK, Kallidin]
half-life [2]: < 1 min

change of spiked plasma kinin level [3]: −65.7%
Compound: RPPGFSP [BK‐(1‐7), Bradykinin 1–7]

Compound: hexadimethrine bromide [HDMB]
BK level as % of uninhibited plasma ([1]; tube prespiked with inhibitor, n = 3, LC-MS/MS): 0.4%

Compound: RPPGFSPFR [BK, Bradykinin]
half-life [2]: < 1 min
